Results reported in ChEMBL document CHEMBL3091313, “Amino acids derived benzoxazepines: design, synthesis and antitumor activity” (Bioorg Med Chem Lett, 2013).
Active and inactive are the calls of the source. The calls are words filed in the database; no cut-off is given here.

How the values were obtained:
MDA-MB-231 [1] = assay: Cell cycle arrest in human MDA-MB-231 cells assessed as apoptosis at 1 uM after 24 hrs using propidium iodide staining by flow cytometry (reference value: 0.10 %); format: functional
MCF7 [2] = assay: Induction of apoptosis in human MCF7 cells assessed as phosphatidylserine exposure after 24 hrs using annexin V/PI staining by flow cytometry; format: functional, cell-based
In short: (§1)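 MCF-7 cells were exposed to vehicle or the indicated compound concentrations for 24 h. Phosphatidylserine exposure was then measured by flow cytometry after staining with FITC-labelled Annexin V and propidium iodide. Apoptotic cell fractions were read from dot plots relative to vehicle.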

MCF7 [3] = assay: Induction of apoptosis in human MCF7 cells assessed as PARP cleavage after 6 to 24 hrs by densitometry; format: functional, cell-based
In short: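 Lysates from treated MCF-7 cells were immunoblotted for PARP, and cleaved PARP was quantified by densitometry. Data are mean ± SEM of three independent experiments.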

MCF7 [4] = assay: Induction of apoptosis in human MCF7 cells assessed as late apoptotic cells at 5 uM after 24 hrs using annexin V/PI staining by flow cytometry (reference value: 6.46 %); format: functional; in short: as §1
MCF7 [5] = assay: Induction of apoptosis in human MCF7 cells assessed as early apoptotic cells at 5 uM after 24 hrs using annexin V/PI staining by flow cytometry (reference value: 3.19 %); format: functional
MCF7 [6] = assay: Induction of apoptosis in human MCF7 cells assessed as late apoptotic cells at 3 uM after 24 hrs using annexin V/PI staining by flow cytometry (reference value: 6.46 %); format: functional; in short: as §1
MCF7 [7] = assay: Induction of apoptosis in human MCF7 cells assessed as early apoptotic cells at 3 uM after 24 hrs using annexin V/PI staining by flow cytometry (reference value: 3.19 %); format: functional
MCF7 [8] = assay: Induction of apoptosis in human MCF7 cells assessed as early apoptotic cells at 1 uM after 24 hrs using annexin V/PI staining by flow cytometry (reference value: 3.19 %); format: functional
[9] = Safety index, ratio of IC50 for HEK293 cells to IC50 for human MCF7 cells; format: toxicity, cell-based; details: HEK293 cells versus MCF7 cells, read-out: Ratio IC50
In short: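 Cell death was assessed by MTT assay after 72 h exposure. The ratio was calculated as the HEK-293 IC50 divided by the MCF-7 EC50.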

MDA-MB-231 [10] = assay: Antiproliferative activity against human MDA-MB-231 cells after 48 hrs by MTT assay; format: functional, cell-based; details: MDA-MB-231, 48 h
In short: (§2)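 MCF-7 (ER+ve) and MDA-MB-231 (ER-ve) breast cancer cells were exposed to compound or vehicle. Viability was read by MTT and expressed as % cell death versus vehicle, with 4-hydroxytamoxifen as positive control. IC50 came from three independent experiments, each in triplicate.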

MCF7 [11] = assay: Antiproliferative activity against human MCF7 cells after 72 hrs by MTT assay; format: functional, cell-based; details: MCF7, 72 h; in short: as §2
HEK293 = assay: Cytotoxicity against HEK293 cells after 24 hrs by MTT assay; format: cell-based; details: Homo sapiens, HEK293, 72 h; in the assay text read “after 72 hrs” for “after 24 hrs”
MCF7 [12] = assay: Antiproliferative activity against human MCF7 cells after 24 hrs by MTT assay; format: functional, cell-based; details: MCF7, 24 h; in short: as §2
MCF7 [13] = assay: Antitumor activity against human MCF7 cells xenografted in athymic nude mouse assessed as reduction in tumor volume at 16 mg/kg/day, po for 21 days measured after 21 days relative to control; format: functional; set-up: scale not given: the % may be the effect or the level left
MCF7 [14] = assay: Induction of apoptosis in human MCF7 cells assessed as reduction in cell viability at 5 uM after 24 hrs by MTT assay in presence of zIEDT-FMK; format: functional, cell-based
MCF7 [15] = assay: Induction of apoptosis in human MCF7 cells assessed as reduction in cell viability at 5 uM after 24 hrs by MTT assay in presence of zVAD-FMK; format: functional, cell-based
MCF7 [16] = assay: Induction of apoptosis in human MCF7 cells assessed as increase in Bax/Bcl2 ratio at 5 uM after 6 to 24 hrs by immunoblotting method; format: functional, cell-based
MCF7 [17] = assay: Induction of apoptosis in human MCF7 cells assessed as reduction in mitochondrial membrane potential at 1 to 5 uM after 12 hrs by Jc-1 staining-based flow cytometry; format: functional, cell-based
MCF7 [18] = assay: Cell cycle arrest in human MCF7 cells assessed as decrease in cyclin D1 protein level at 5 uM after 12 to 24 hrs by immunoblotting method; format: functional, cell-based
MCF7 [19] = assay: Cell cycle arrest in human MCF7 cells assessed as increase in p27 protein level at 5 uM after 12 to 24 hrs by immunoblotting method; format: functional, cell-based
MCF7 [20] = assay: Cell cycle arrest in human MCF7 cells assessed as increase in p21 protein level at 5 uM after 12 to 24 hrs by immunoblotting method; format: functional, cell-based
MCF7 [21] = assay: Cell cycle arrest in human MCF7 cells assessed as decrease in E2F mRNA level at 1 to 5 uM after 12 hrs by QRT-PCR method; format: functional, cell-based
MCF7 [22] = assay: Cell cycle arrest in human MCF7 cells assessed as increase in p27 mRNA level at 1 to 5 uM after 12 hrs by QRT-PCR method; format: functional, cell-based
MCF7 [23] = assay: Cell cycle arrest in human MCF7 cells assessed as accumulation at S phase at 5 uM after 24 hrs using propidium iodide staining by flow cytometry (reference value: 24.81 %); format: functional
MCF7 [24] = assay: Cell cycle arrest in human MCF7 cells assessed as accumulation at G2 phase at 5 uM after 24 hrs using propidium iodide staining by flow cytometry (reference value: 7.46 %); format: functional
MCF7 [25] = assay: Cell cycle arrest in human MCF7 cells assessed as accumulation at G1 phase at 5 uM after 24 hrs using propidium iodide staining by flow cytometry (reference value: 67.73 %); format: functional
MCF7 [26] = assay: Cell cycle arrest in human MCF7 cells assessed as apoptosis at 5 uM after 24 hrs using propidium iodide staining by flow cytometry (reference value: 0.06 %); format: functional
MCF7 [27] = assay: Cell cycle arrest in human MCF7 cells assessed as accumulation at S phase at 3 uM after 24 hrs using propidium iodide staining by flow cytometry (reference value: 24.81 %); format: functional
MCF7 [28] = assay: Cell cycle arrest in human MCF7 cells assessed as accumulation at G2 phase at 3 uM after 24 hrs using propidium iodide staining by flow cytometry (reference value: 7.46 %); format: functional
MCF7 [29] = assay: Cell cycle arrest in human MCF7 cells assessed as apoptosis at 3 uM after 24 hrs using propidium iodide staining by flow cytometry (reference value: 0.06 %); format: functional
MCF7 [30] = assay: Cell cycle arrest in human MCF7 cells assessed as accumulation at G1 phase at 1 uM after 24 hrs using propidium iodide staining by flow cytometry (reference value: 67.73 %); format: functional
MDA-MB-231 [31] = assay: Cell cycle arrest in human MDA-MB-231 cells assessed as accumulation at S phase at 5 uM after 24 hrs using propidium iodide staining by flow cytometry (reference value: 28.59 %); format: functional
MDA-MB-231 [32] = assay: Cell cycle arrest in human MDA-MB-231 cells assessed as accumulation at G1 phase at 5 uM after 24 hrs using propidium iodide staining by flow cytometry (reference value: 52.67 %); format: functional
MDA-MB-231 [33] = assay: Cell cycle arrest in human MDA-MB-231 cells assessed as apoptosis at 5 uM after 24 hrs using propidium iodide staining by flow cytometry (reference value: 0.10 %); format: functional
MDA-MB-231 [34] = assay: Cell cycle arrest in human MDA-MB-231 cells assessed as accumulation at G1 phase at 3 uM after 24 hrs using propidium iodide staining by flow cytometry (reference value: 52.67 %); format: functional

SMILES: Cc1ccc(S(=O)(=O)N2Cc3ccccc3OC[C@@H]2Cc2ccc(OCCN3CCCCCC3)cc2)cc1.Cl
- Activity (MDA-MB-231 [1]): 0.6%
- Activity (MCF7 [2]): Dose-dependent effect
- Activity (MCF7 [3]): Dose-dependent effect
- Activity (MCF7 [4]): 35.77%
- Activity (MCF7 [5]): 42.51%
- Activity (MCF7 [6]): 25.59%
- Activity (MCF7 [7]): 20.74%
- Activity (MCF7 [8]): 15.13%
- selectivity ratio [9]: 16.4
- IC50 (MDA-MB-231 [10]): 5.45 µM
- IC50 (MCF7 [11]): 1.83 µM
- IC50 (HEK293): 30 µM
- IC50 (MCF7 [12]): 6.78 µM
- Activity (MCF7 [13]): 50%
- Activity (MCF7 [14]): Active
- Activity (MCF7 [15]): Active
- Activity (MCF7 [16]): Active
- Activity (MCF7 [17]): Active
- Activity (MCF7 [18]): Active
- Activity (MCF7 [19]): Active
- Activity (MCF7 [20]): Active
- Activity (MCF7 [21]): Active
- Activity (MCF7 [22]): Active
- Activity (MCF7 [23]): 7.34%
- Activity (MCF7 [24]): 6.44%
- Activity (MCF7 [25]): 86.22%
- Activity (MCF7 [26]): 2.86%
- Activity (MCF7 [27]): 6.18%
- Activity (MCF7 [28]): 6.86%
- Activity (MCF7 [29]): 0.52%
- Activity (MCF7 [30]): 74.1%
- Activity (MDA-MB-231 [31]): 17.71%
- Activity (MDA-MB-231 [32]): 75.82%
- Activity (MDA-MB-231 [33]): 1.47%
- Activity (MDA-MB-231 [34]): 73.31%
